From ChEMBL document CHEMBL2169822, “Discovery and optimization of 1,3,4-trisubstituted-pyrazolone derivatives as novel, potent, and nonsteroidal farnesoid X receptor (FXR) selective antagonists” (J Med Chem, 2012)
Calls of active or inactive are those of the source. The calls are words filed in the database; no cut-off is given here.

Columns and labels:
[1] = molecular target: T1, Peroxisome proliferator-activated receptor gamma (Homo sapiens) (UniProt P37231); experiment: Agonist activity at recombinant PPARgamma LBD expressed in HEK293T cells co-expressing GAL4 DBD at 20 uM by transactivation assay; type: functional, cell-based; conditions: HEK-293T
T1 sequence (whole entry): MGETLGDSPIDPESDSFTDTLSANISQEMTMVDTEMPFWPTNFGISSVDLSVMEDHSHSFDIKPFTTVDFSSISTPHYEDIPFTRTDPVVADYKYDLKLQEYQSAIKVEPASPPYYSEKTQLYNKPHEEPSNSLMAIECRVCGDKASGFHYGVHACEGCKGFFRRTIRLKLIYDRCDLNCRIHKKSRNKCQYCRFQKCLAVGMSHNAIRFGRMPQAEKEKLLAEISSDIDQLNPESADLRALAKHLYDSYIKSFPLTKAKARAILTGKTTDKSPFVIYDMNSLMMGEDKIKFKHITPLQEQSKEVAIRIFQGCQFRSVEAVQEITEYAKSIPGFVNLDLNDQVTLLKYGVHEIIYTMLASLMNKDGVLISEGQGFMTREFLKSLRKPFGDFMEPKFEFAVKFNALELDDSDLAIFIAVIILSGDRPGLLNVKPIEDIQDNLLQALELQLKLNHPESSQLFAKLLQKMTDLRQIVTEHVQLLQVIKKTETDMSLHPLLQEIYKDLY
Procedure, shortened: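 One-hybrid assay in HEK293T cells cotransfected with a Gal4 DBD–NR-LBD fusion (RXRα, LXRα, GR, PR, PPARδ or PPARγ) plus UAS-TK-Luc reporter. Compound was 20 μM, given alone or with agonist: 9cRA 0.1 μM (RXRα), TO901317 0.5 μM (LXRα), dexamethasone 50 nM (GR), progesterone 100 nM (PR), GW1516 10 μM (PPARδ), rosiglitazone 10 μM (PPARγ). Luciferase read-out; three independent experiments.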

Mus musculus = experiment: Reduction of hepatic triglyceride level in cholesterol-fed C57BL/6 mouse administered orally after 10 days; type: functional, organism-based
Procedure, shortened: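 Male C57BL/6 mice, 8–12 weeks old, were randomized into five groups of nine. Control mice had ground chow; the other groups had chow with 2% cholesterol. Compound (50 or 100 mg/kg) or reference (100 mg/kg) was suspended in 0.5% CMC-Na and given by oral gavage; control and vehicle mice got 0.5% CMC-Na. Serum and hepatic triglyceride and total cholesterol were measured.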

HEK-293T = experiment: Agonist activity at FXRalpha/RXRalpha expressed in HEK293T cells co-expressing GAL4 DBD after 18 hrs by luciferase based transactivation assay; type: functional, cell-based; conditions: Homo sapiens
Procedure, shortened: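 FXR transactivation in HEK293T cells transiently transfected with pcDNA3.1-FXRα, pcDNA3.1-RXRα, pGL3-FXRE-Luc and pRL-SV40 Renilla vector. Medium was replaced 6 h after transfection with medium holding compound at varied concentrations, with or without 20 μM CDCA, for 18 h. Read-out was dual-luciferase. Three independent experiments.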

[2] = molecular target: T2, Bile acid receptor (Homo sapiens) (UniProt Q96RI1); experiment: Antagonist activity at human FXR in human HepG2 cells assessed as reduction in cholesterol level after 24 hrs; type: functional, cell-based
T2 sequence (whole entry): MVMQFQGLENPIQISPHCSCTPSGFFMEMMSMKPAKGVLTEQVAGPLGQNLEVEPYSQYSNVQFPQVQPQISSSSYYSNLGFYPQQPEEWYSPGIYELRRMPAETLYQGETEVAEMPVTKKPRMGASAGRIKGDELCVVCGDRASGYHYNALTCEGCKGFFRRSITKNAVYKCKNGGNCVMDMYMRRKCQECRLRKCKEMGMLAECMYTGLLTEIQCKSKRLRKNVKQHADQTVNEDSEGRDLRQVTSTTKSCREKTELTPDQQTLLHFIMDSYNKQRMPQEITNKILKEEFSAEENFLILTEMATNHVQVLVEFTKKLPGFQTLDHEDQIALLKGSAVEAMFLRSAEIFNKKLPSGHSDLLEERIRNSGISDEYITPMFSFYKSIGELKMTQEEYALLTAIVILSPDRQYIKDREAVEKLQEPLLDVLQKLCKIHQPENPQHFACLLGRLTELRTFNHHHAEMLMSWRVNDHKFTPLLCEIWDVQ
Procedure, shortened: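 HepG2 cells were serum-starved overnight in FBS-free DMEM, then given DMSO or compound for 24 h in serum-free DMEM. Cells were lysed in RIPA buffer, sonicated on ice and centrifuged at 12000 rpm, 4 °C. Triglyceride and total cholesterol in the cleared lysate were measured by kits, with total protein by BCA. At least three experiments.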

## COc1cc(/C=C2\C(=O)N(c3cccc([N+](=O)[O-])c3)N=C2c2ccccc2)ccc1O
[1]
  Activity: < 15.2%
Mus musculus
  Activity: Dose-dependent effect
HEK-293T
  Activity: inactive
[2]
  inhibition: Dose-dependent effect
